RORA inh – inhibitors of orphan receptor RORA, primary screen, cell-based, luminescence | 65,000 tested, 0.43% active | inhibition, % at 10 µM | CHO-K1 Gal4-RORA LBD luciferase reporter | Nuclear receptor ROR-alpha (Homo sapiens), P35398;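 active = inhibition above the mean of all tested compounds plus 3 SD, cut at about 52% in these data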;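 note: 0% = RORA-transfected cells with DMSO and 100% = mock-transfected cells lacking RORA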
Target sequence (P35398 whole entry, looked up, the tested form may be a part): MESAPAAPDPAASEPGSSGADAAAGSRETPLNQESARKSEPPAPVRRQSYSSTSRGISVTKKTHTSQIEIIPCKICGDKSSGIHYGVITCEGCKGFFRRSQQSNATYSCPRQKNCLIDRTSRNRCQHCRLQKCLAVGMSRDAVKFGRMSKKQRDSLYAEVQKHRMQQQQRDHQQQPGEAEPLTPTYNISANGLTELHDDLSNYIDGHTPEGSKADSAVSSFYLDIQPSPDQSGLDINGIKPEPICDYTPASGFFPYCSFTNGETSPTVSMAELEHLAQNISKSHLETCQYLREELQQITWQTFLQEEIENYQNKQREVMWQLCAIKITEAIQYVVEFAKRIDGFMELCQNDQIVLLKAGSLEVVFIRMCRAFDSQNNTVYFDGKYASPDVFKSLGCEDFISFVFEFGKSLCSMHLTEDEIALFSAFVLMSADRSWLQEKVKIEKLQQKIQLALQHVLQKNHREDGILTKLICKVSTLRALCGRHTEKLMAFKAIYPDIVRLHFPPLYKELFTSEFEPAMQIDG
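Test system – CHO-K1 Gal4-RORA LBD luciferase reporter cells · Schedule – 20 h at 37 °C · Signal – luminescence from basal luciferase reporter expression · Measure – percent inhibition of basal reporter luminescence, control-normalized · Control set – -RORA mock-transfected DMSO wells 100%, +RORA DMSO wells 0%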
Active calls of the source: *. Only a selection was taken, and hits are over-represented in it overall.

SMILES | RORA inh
CCOC(=O)N1CCC(NC(=O)Cn2ncn3c(cc4sc(CC)cc43)c2=O)CC1 | 7
c1nc(N2CCN(Cc3ccc4c(c3)OCO4)CC2)c2[nH]cnc2n1 | 22
Cc1ccc(Sc2oc(/C=N/n3cnnc3)cc2Br)cc1 | 16
N#Cc1c(NC(=O)CSc2ncnc3sccc23)oc(-c2ccco2)c1-c1ccco1 | 0
CN(C)c1ccc(-c2nn3c(-c4ccccc4Cl)nnc3s2)cc1 | 12
COc1ccc(S(=O)(=O)NCCc2ccc(F)cc2)cc1 | 14
Cc1ccc2[nH]c3c(N4CCCCCC4)ncnc3c2c1 | 78*
COc1ccc(CCn2c(=N)c(C#N)cc3c(=O)n4ccccc4nc32)cc1 | 10
CCOC(=O)N1CCN(C(=O)CSc2nnc(CNC(=O)c3c(F)cccc3Cl)o2)CC1 | -11
N/C(=N\S(=O)(=O)c1ccc(Cl)s1)c1ccccc1 | 24
CCCCNc1cc(C)nc(NCc2ccccc2)n1 | 57*
CCCCOc1ccccc1NC(=O)CSc1nnnn1C(C)(C)C | 2
O=S(=O)(NCCOC12CC3CC(CC(C3)C1)C2)c1cccc2nsnc12 | 23
C=CCNC(=O)c1ccccc1NC(=O)c1ccccc1 | 19
Cc1cc(C(=O)OCC(=O)N2C(C)CCCC2C)c(C)o1 (stereo unspecified) | 3
COc1ccc(CCC(=O)NCc2cnn(C)c2)cc1 | 10
Cc1cc(C)n(-c2ccc3cccc(NS(C)(=O)=O)c3n2)n1 | 67*
O=c1[nH]c(CN2CCN(Cc3ccc4c(c3)OCO4)CC2)nc2sc3c(c12)CCC3 | 9
Cc1cc(C(=O)COC(=O)c2ccc3c(c2)OCO3)c(C)n1Cc1cccs1 | 27
c1ccc2nc(-c3nc4ccccc4o3)ccc2c1 | 58*
O=C(Nc1ccc2nc3n(c(=O)c2c1)CCCCC3)c1ccccn1 | -54
O=C(NCCCn1ccnc1)c1cc(-c2cccs2)on1 | -92
CC(Sc1ccc2ccccc2n1)C(=O)O (stereo unspecified) | 1
Cc1cccc(-c2noc(Cc3ccc(Cl)cc3)n2)c1 | -12
c1ccc(CC2CCN(Cc3nc(-c4ccccc4)no3)CC2)cc1 | 10
SMILES | RORA inh
CCOc1ccccc1N(CC(=O)Nc1ccc(C)cc1)S(C)(=O)=O | -6
CC(C)C(=O)Nc1ccc2c(c1)C(=O)N(CCC(=O)O)C2=O | 3
Cc1oc2cc(O)cc(O)c2c(=O)c1-c1ccc2c(c1)OCCCO2 | -58
CCCCc1ccc(C2C(C#N)=C(N)SC(N)=C2C#N)s1 | -8
COc1cccc(NC(=O)CNC(C)CCC(C)C)c1 (stereo unspecified) | 14
CC(=O)c1c(C)[nH]c(C(=O)Nc2ccc(C)cn2)c1C | 73*
COc1cc(-c2nnc(COc3ccc4ccccc4c3)o2)cc(OC)c1OC | 11
COc1ccc(NC(=O)c2cnc3ccccn3c2=O)cc1OC | -53
CCOC(=O)C(C(=O)OCC)C(CC(=O)C1CC1)c1ccccc1 (stereo unspecified) | 7
CCOc1ccc(-c2nc(CSCC(=O)NCCN3CCOCC3)c(C)o2)cc1 | 71*
CCCCc1ccc(S(=O)(=O)Nc2cc(C)on2)cc1 | 12

Source: PubChem BioAssay
